Source: ChEMBL document CHEMBL1268917, “Synthesis and biological evaluation of radio-iodinated benzimidazoles as SPECT imaging agents for NR2B subtype of NMDA receptor” (Bioorg Med Chem, 2010)

How the values were obtained:
Assay type in all cases: ADME, organism-based
Intestine [1] = experiment: Biodistribution in ddY mouse intestine assessed per gram of tissue at 14.8 kBq, iv after 60 mins; details: in vivo, 1 h
Outline: (§1)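 Killed at set times after injection; organs and blood removed, weighed, gamma counted. Data as % injected dose per gram tissue, mean SD, n = 5–6.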

Brain [2] = experiment: Biodistribution in ddY mouse brain assessed per gram of tissue at 14.8 kBq, iv after 180 mins; details: in vivo, 3 h; outline: as §1
Heart [3] = experiment: Biodistribution in ddY mouse heart assessed per gram of tissue at 14.8 kBq, iv after 30 mins; details: in vivo, 0.5 h; outline: as §1
Pancreas [4] = experiment: Biodistribution in ddY mouse pancreas assessed per gram of tissue at 14.8 kBq, iv after 0.5 mins; details: in vivo
Outline: (§2)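 Radioiodinated tracer (14.8 kBq) injected via tail vein into male ddY mice (6 weeks, 30–35 g). Organs removed at set times after injection, weighed and gamma-counted; uptake expressed as % injected dose per gram tissue, mean ± SD, n = 5–6.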

Liver [5] = experiment: Biodistribution in ddY mouse liver assessed per gram of tissue at 14.8 kBq, iv after 180 mins; details: in vivo, 3 h; outline: as §1
Brain [6] = experiment: Biodistribution in ddY mouse brain assessed per gram of tissue at 14.8 kBq, iv after 0.5 mins; details: in vivo; outline: as §1
Heart [7] = experiment: Biodistribution in ddY mouse heart assessed per gram of tissue at 14.8 kBq, iv after 180 mins; details: in vivo, 3 h; outline: as §1
Liver [8] = experiment: Biodistribution in ddY mouse liver assessed per gram of tissue at 14.8 kBq, iv after 60 mins; details: in vivo, 1 h; outline: as §2
Spleen [9] = experiment: Biodistribution in ddY mouse spleen assessed per gram of tissue at 14.8 kBq, iv after 0.5 mins; details: in vivo; outline: as §2
Lung [10] = experiment: Biodistribution in ddY mouse lung assessed per gram of tissue at 14.8 kBq, iv after 0.5 mins; details: in vivo; outline: as §2
Kidney [11] = experiment: Biodistribution in ddY mouse kidney assessed per gram of tissue at 14.8 kBq, iv after 180 mins; details: in vivo, 3 h; outline: as §1
Brain [12] = experiment: Biodistribution in ddY mouse brain assessed per gram of tissue at 14.8 kBq, iv after 5 mins; details: in vivo; outline: as §1
Kidney [13] = experiment: Biodistribution in ddY mouse kidney assessed per gram of tissue at 14.8 kBq, iv after 5 mins; details: in vivo; outline: as §1
Blood [14] = experiment: Biodistribution in ddY mouse blood assessed per gram of tissue at 14.8 kBq, iv after 180 mins; details: in vivo, 3 h; outline: as §1
Stomach [15] = experiment: Biodistribution in ddY mouse stomach assessed per gram of tissue at 14.8 kBq, iv after 180 mins; details: in vivo, 3 h; outline: as §2
Lung [16] = experiment: Biodistribution in ddY mouse lung assessed per gram of tissue at 14.8 kBq, iv after 360 mins; details: in vivo, 6 h; outline: as §2
Lung [17] = experiment: Biodistribution in ddY mouse lung assessed per gram of tissue at 14.8 kBq, iv after 5 mins; details: in vivo; outline: as §2
Stomach [18] = experiment: Biodistribution in ddY mouse stomach assessed per gram of tissue at 14.8 kBq, iv after 5 mins; details: in vivo; outline: as §2
Intestine [19] = experiment: Biodistribution in ddY mouse intestine assessed per gram of tissue at 14.8 kBq, iv after 30 mins; details: in vivo, 0.5 h; outline: as §1
Blood [20] = experiment: Biodistribution in ddY mouse blood assessed per gram of tissue at 14.8 kBq, iv after 5 mins; details: in vivo; outline: as §1
Liver [21] = experiment: Biodistribution in ddY mouse liver assessed per gram of tissue at 14.8 kBq, iv after 5 mins; details: in vivo; outline: as §1
Liver [22] = experiment: Biodistribution in ddY mouse liver assessed per gram of tissue at 14.8 kBq, iv after 0.5 mins; details: in vivo; outline: as §1
Spleen [23] = experiment: Biodistribution in ddY mouse spleen assessed per gram of tissue at 14.8 kBq, iv after 180 mins; details: in vivo, 3 h; outline: as §2
Liver [24] = experiment: Biodistribution in ddY mouse liver assessed per gram of tissue at 14.8 kBq, iv after 30 mins; details: in vivo, 0.5 h; outline: as §1
Lung [25] = experiment: Biodistribution in ddY mouse lung assessed per gram of tissue at 14.8 kBq, iv after 60 mins; details: in vivo, 1 h; outline: as §2
Blood [26] = experiment: Biodistribution in ddY mouse blood assessed per gram of tissue at 14.8 kBq, iv after 360 mins; details: in vivo, 6 h; outline: as §1
Intestine [27] = experiment: Biodistribution in ddY mouse intestine assessed per gram of tissue at 14.8 kBq, iv after 360 mins; details: in vivo, 6 h; outline: as §1
Stomach [28] = experiment: Biodistribution in ddY mouse stomach assessed per gram of tissue at 14.8 kBq, iv after 60 mins; details: in vivo, 1 h; outline: as §2
Kidney [29] = experiment: Biodistribution in ddY mouse kidney assessed per gram of tissue at 14.8 kBq, iv after 360 mins; details: in vivo, 6 h; outline: as §1
Pancreas [30] = experiment: Biodistribution in ddY mouse pancreas assessed per gram of tissue at 14.8 kBq, iv after 180 mins; details: in vivo, 3 h; outline: as §2

SMILES: CS(=O)(=O)Nc1ccc2nc(CN3CCC(Cc4ccc([125I])cc4)CC3)[nH]c2c1
- Drug uptake (Intestine [1]): 3.79 % ID/g
- Drug uptake (Brain [2]): 0.67 % ID/g
- Drug uptake (Heart [3]): 4.29 % ID/g
- Drug uptake (Pancreas [4]): 0.92 % ID/g
- Drug uptake (Liver [5]): 17.81 % ID/g
- Drug uptake (Brain [6]): 0.32 % ID/g
- Drug uptake (Heart [7]): 6.93 % ID/g
- Drug uptake (Liver [8]): 13.74 % ID/g
- Drug uptake (Spleen [9]): 0.9 % ID/g
- Drug uptake (Lung [10]): 3.82 % ID/g
- Drug uptake (Kidney [11]): 15.23 % ID/g
- Drug uptake (Brain [12]): 0.44 % ID/g
- Drug uptake (Kidney [13]): 10.99 % ID/g
- Drug uptake (Blood [14]): 0.55 % ID/g
- Drug uptake (Stomach [15]): 4.04 % ID/g
- Drug uptake (Lung [16]): 0.93 % ID/g
- Drug uptake (Lung [17]): 3.52 % ID/g
- Drug uptake (Stomach [18]): 1.28 % ID/g
- Drug uptake (Intestine [19]): 3.07 % ID/g
- Drug uptake (Blood [20]): 0.95 % ID/g
- Drug uptake (Liver [21]): 19.35 % ID/g
- Drug uptake (Liver [22]): 4.6 % ID/g
- Drug uptake (Spleen [23]): 2.85 % ID/g
- Drug uptake (Liver [24]): 16.67 % ID/g
- Drug uptake (Lung [25]): 1.7 % ID/g
- Drug uptake (Blood [26]): 0.36 % ID/g
- Drug uptake (Intestine [27]): 6.49 % ID/g
- Drug uptake (Stomach [28]): 2.4 % ID/g
- Drug uptake (Kidney [29]): 10.51 % ID/g
- Drug uptake (Pancreas [30]): 5.39 % ID/g
